Source: PubChem BioAssay
Shown are actives, neighbours in structure and some others; about 4.7% of the full set was active somewhere.
KCC2 mod – KCC2 cotransporter modulators, thallium flux, primary screen, cell-based, HEK293 KCC2, FluoZin-2 fluorescence, MLSMR; Solute carrier family 12 member 5 (Homo sapiens), Q9H2X9; KCC2 cells, thallium flux FluoZin-2 fluorescence; B-score of Tl+ flux slope (higher = more flux/activation; lower = inhibition) at 10 µM; actives 2.2% (n = 190,000);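 active = thallium flux slope and its plate-corrected score both differing from the plate sample mean at a set confidence after two filtering rounds, in either direction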;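 also: slope of fluorescence scaled to starting intensity during 10 to 20 s after thallium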
Target sequence (Q9H2X9 whole entry, looked up): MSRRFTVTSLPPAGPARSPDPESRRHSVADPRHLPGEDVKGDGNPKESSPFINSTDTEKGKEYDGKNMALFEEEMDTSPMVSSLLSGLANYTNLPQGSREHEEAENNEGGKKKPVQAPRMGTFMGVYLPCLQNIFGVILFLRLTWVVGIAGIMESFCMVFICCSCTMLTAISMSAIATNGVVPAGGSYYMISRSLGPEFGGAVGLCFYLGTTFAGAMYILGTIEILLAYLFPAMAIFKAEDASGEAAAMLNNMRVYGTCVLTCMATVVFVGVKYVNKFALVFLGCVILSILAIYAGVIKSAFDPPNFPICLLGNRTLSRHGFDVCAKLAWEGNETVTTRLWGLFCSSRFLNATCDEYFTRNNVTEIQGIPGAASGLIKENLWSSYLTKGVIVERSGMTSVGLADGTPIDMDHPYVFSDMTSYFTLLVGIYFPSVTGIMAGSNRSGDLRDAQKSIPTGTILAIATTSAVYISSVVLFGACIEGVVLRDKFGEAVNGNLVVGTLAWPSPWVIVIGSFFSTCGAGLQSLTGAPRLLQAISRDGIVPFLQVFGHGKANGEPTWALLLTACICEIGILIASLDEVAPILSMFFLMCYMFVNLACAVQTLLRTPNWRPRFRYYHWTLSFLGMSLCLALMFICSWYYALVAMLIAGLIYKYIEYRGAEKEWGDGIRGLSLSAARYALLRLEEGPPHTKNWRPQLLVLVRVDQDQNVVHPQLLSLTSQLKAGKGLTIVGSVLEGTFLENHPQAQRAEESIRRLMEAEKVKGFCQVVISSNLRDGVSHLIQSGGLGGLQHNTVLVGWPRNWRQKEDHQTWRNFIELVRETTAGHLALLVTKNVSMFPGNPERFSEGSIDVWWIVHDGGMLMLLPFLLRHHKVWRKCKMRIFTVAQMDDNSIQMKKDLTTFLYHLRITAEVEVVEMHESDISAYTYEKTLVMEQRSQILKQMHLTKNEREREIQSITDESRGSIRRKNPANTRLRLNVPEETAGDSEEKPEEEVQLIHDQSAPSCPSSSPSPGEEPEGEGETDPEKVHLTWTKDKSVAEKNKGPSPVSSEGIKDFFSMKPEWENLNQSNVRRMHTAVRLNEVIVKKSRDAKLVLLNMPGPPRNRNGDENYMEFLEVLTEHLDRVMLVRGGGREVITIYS
RGS4 act – RGS4 potentiators or activators, primary screen, cell-based, HEK293 M3R inducible RGS4, calcium flux; B-score at 10 µM; AID 463111, 2010; carbachol calcium flux Fluo4; hits give low values; actives 0.92% (n = 310,000);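 active = B-score of the integrated calcium signal more than 4 SD below the library mean, with starting fluorescence not abnormally high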;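 also: negative B-score means reduced calcium response which marks RGS4 activation or potentiation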
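Detection: kinetic calcium fluorescence imaging with Fluo4-AM dye, 2 µM / Material: HEK293 cells with stable M3R and inducible RGS4 / Schedule: recording 10 s baseline at 1 Hz, 100 s post-agonist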
RGS4 block – RGS4 inhibitors, primary screen, cell-based, HEK293 M3R inducible RGS4, calcium flux; Regulator of G-protein signaling 4 (Homo sapiens), P49798; Fluo-4 calcium flux; hits give high values; triggered by carbachol at its EC20; B-score at 10 µM; actives 0.45% (n = 310,000); AID 463165, 2010;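 active = B-score, a plate-corrected calcium signal, over three deviations above library mean, with baseline fluorescence within five deviations of library mean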;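 also: RGS4 expression induced by doxycycline in cells with stable M3 receptor; B-score is computed from the integrated fluorescence ratio over baseline after carbachol; higher B-score means a larger calcium signal and so more RGS4 inhibition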
MrgX1 allo act – positive allosteric modulators of MrgX1, primary screen, HEK293 cells, Fluo-4 calcium flux. FDSS; hits give high values. B-score at 10 µM. actives 0.63% (n = 310,000);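 active = plate-corrected calcium response at least 3 library SD above typical, normal starting fluorescence, not activating the receptor alone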;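 also: compound read alongside a low EC10 to EC30 dose of BAM8-22 agonist; peak minus trough fluorescence over baseline measured at the second addition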
MrgX1 agonist – agonists of human MrgX1 receptor, primary screen, HEK293 cells, Fluo-4 calcium flux | Mas-related G-protein coupled receptor member X1 (Homo sapiens), Q96LB2 | Fluo-4 calcium fluorescence, agonist mode; hits give high values | B-score at 10 µM | actives 0.44% (n = 310,000);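 active = calcium response B-score plate-corrected fluorescence ratio at least 3 library SD, with starting fluorescence B-score inside 5 SD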
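System – MrgX1-expressing HEK293 cells · Incubation – cells plated overnight, dye loaded 0.5 h 37 °C, 0.5 h room temperature · Technique – kinetic Fluo-4 NW fluorescence of intracellular calcium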
MrgX1 antag – antagonists of human MrgX1 receptor, primary screen, HEK293 cells, Fluo-4 calcium flux; BAM8-22 antagonism; hits give low values; B-score at 10 µM; actives 1.3% (n = 310,000);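 active = calcium-response B-score plate-corrected more than 3 library SD below zero, starting fluorescence within 5 deviations, no agonist response on first addition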;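 also: peak minus trough fluorescence over baseline after final BAM8-22 challenge near maximal dose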
* = called active by the depositor.

CC(=O)Nc1ccc(OCCOc2ccc(/C=C3/C(=N)N4C=CSC4=NC3=O)cc2)cc1 was read as KCC2 mod -0.58, RGS4 act inactive, RGS4 block inactive, MrgX1 allo act inactive, MrgX1 agonist 30* and MrgX1 antag inactive.
`CC(C)c1ccc(NC(=O)NCc2cccnc2)cc1` gave RGS4 act inactive, RGS4 block inactive, MrgX1 allo act inactive, MrgX1 agonist inactive and MrgX1 antag inactive.
For CN1CCN(C(=O)CCCN2C(=O)/C(=C/c3cccc(Br)c3)SC2=S)CC1 the results were RGS4 act -7.2* and RGS4 block inactive.
Screening O=C(Nc1cccc(Cl)c1)C1C2C=CC3(O2)C1C(=O)N(CCCN1CCCCC1)C3C(=O)NC1CCCCC1 (centres undefined) returned RGS4 act inactive, RGS4 block inactive, MrgX1 allo act inactive, MrgX1 agonist inactive and MrgX1 antag inactive.
`Fc1cccc(C2NN=C(c3ccccc3)S2)c1` (centres undefined) gave KCC2 mod 26*, RGS4 act inactive, RGS4 block inactive, MrgX1 allo act inactive, MrgX1 agonist inactive and MrgX1 antag inactive.
For Cn1c(O)c(N=Nc2nc(-c3ccccc3)cs2)c2ccccc21 the results were KCC2 mod 52*, RGS4 act inactive, RGS4 block inactive, MrgX1 allo act inactive, MrgX1 agonist inactive and MrgX1 antag inactive.
`Cn1c(=O)c2c(ncn2CC(=O)N/N=C/C=C/c2ccco2)n(C)c1=O` gave KCC2 mod 0.00059, RGS4 act inactive, RGS4 block inactive, MrgX1 allo act 18*, MrgX1 agonist inactive and MrgX1 antag inactive.
`CCOc1ccc2nc3cc(NCc4ccc(OC)cc4)ccc3c(N)c2c1` gave RGS4 act -7.6*, RGS4 block inactive, MrgX1 allo act inactive, MrgX1 agonist inactive and MrgX1 antag inactive.
`CC(=O)Nc1ccc(NC(=O)C(=O)c2cn(CC(=O)N3CCCC3)c3ccccc23)cc1` gave RGS4 act inactive, RGS4 block inactive, MrgX1 allo act inactive, MrgX1 agonist inactive and MrgX1 antag inactive.
O=C(NCC(c1ccco1)N1CCCCC1)c1ccc(NS(=O)(=O)c2ccc(F)cc2)cc1 (centres undefined) was read as RGS4 act inactive, RGS4 block inactive, MrgX1 allo act inactive, MrgX1 agonist inactive and MrgX1 antag inactive.
COc1cccc(C(=O)Oc2cc(C)[nH]c(=O)c2[N+](=O)[O-])c1OC was read as KCC2 mod 0.01, RGS4 act inactive, RGS4 block inactive, MrgX1 allo act inactive, MrgX1 agonist inactive and MrgX1 antag -4.8*.
`CCOC(=O)CSc1nc2ccc(NC(=O)CSc3nnnn3Cc3ccccc3)cc2s1` gave KCC2 mod -1.2, RGS4 act inactive, RGS4 block inactive, MrgX1 allo act 6.9*, MrgX1 agonist inactive and MrgX1 antag inactive.
For COc1cccc(-c2nn(-c3ccccc3)cc2/C=C(/NC(=O)c2ccccc2)C(=O)O)c1 the results were KCC2 mod 0.43, RGS4 act inactive, RGS4 block inactive, MrgX1 allo act inactive, MrgX1 agonist inactive and MrgX1 antag inactive.
For CCCN1C(=O)/C(=C/c2ccc(N3CCCC3)c(C)c2)NC1=S the results were KCC2 mod inactive, RGS4 act inactive, RGS4 block inactive, MrgX1 allo act inactive, MrgX1 agonist 47* and MrgX1 antag inactive.
O=C(N/N=C/c1ccccc1C(=O)O)c1ccc(COc2cccc3cccnc23)cc1 was read as KCC2 mod -0.96, RGS4 act inactive, RGS4 block inactive, MrgX1 allo act inactive, MrgX1 agonist inactive and MrgX1 antag inactive.
For Cc1ccc(N2C(=O)C3C=NNC3C2=O)cc1 (centres undefined) the results were RGS4 act inactive, RGS4 block inactive, MrgX1 allo act inactive, MrgX1 agonist inactive and MrgX1 antag -5*.
Screening COc1ccc(-n2nc3c(N4CCC(C(=O)N5CCC(C)CC5)CC4)nnc(C)c3c2C)cc1 returned RGS4 act -7*, RGS4 block inactive, MrgX1 allo act inactive, MrgX1 agonist inactive and MrgX1 antag inactive.
Screening CC1(C)CCc2c([nH]c3ccccc3c2=O)O1 returned KCC2 mod 1.6, RGS4 act -7*, RGS4 block inactive, MrgX1 allo act inactive, MrgX1 agonist inactive and MrgX1 antag inactive.
Screening O=C1CCCN1CCCNCC(O)c1ccccc1 (centres undefined) returned RGS4 act inactive, RGS4 block inactive, MrgX1 allo act inactive, MrgX1 agonist inactive and MrgX1 antag inactive.
For COc1ccccc1OCCCN1C(=O)C(=O)c2cccc(C)c21 the results were KCC2 mod -0.72, RGS4 act inactive, RGS4 block inactive, MrgX1 allo act inactive, MrgX1 agonist 28* and MrgX1 antag inactive.
For CCN(Cc1ccccc1)S(=O)(=O)c1ccc(C(=O)N(CCCN(C)C)c2nc3cc(C)cc(C)c3s2)cc1 the results were RGS4 act inactive, RGS4 block inactive, MrgX1 allo act inactive, MrgX1 agonist inactive and MrgX1 antag inactive.
`COc1ccccc1NS(=O)(=O)c1cccc(C(=O)N/N=C/c2ccc(C)o2)c1` gave KCC2 mod -0.6, RGS4 act inactive, RGS4 block inactive, MrgX1 allo act 18*, MrgX1 agonist inactive and MrgX1 antag inactive.
COc1ccc(OC)c(CNS(=O)(=O)c2c(C)nc3scc(C)n3c2=O)c1 was read as RGS4 act inactive, RGS4 block inactive, MrgX1 allo act inactive, MrgX1 agonist inactive and MrgX1 antag inactive.
For CC(C)CS(=O)(=O)C1=NN2C(=N)/C(=C\c3ccc(OC(=O)c4ccco4)cc3)C(=O)N=C2S1 the results were RGS4 act inactive, RGS4 block inactive, MrgX1 allo act inactive, MrgX1 agonist 29* and MrgX1 antag inactive.
`O=[N+]([O-])c1ccccc1S(=O)(=O)N1CCN(C2CCN(Cc3ccccc3)CC2)CC1` gave RGS4 act -7.3*, RGS4 block inactive, MrgX1 allo act inactive, MrgX1 agonist inactive and MrgX1 antag inactive.
`C/C(CC(C)(C)C1CCCCC1)=N\NC(N)=S` gave KCC2 mod 1.6, RGS4 act inactive, RGS4 block inactive, MrgX1 allo act inactive, MrgX1 agonist inactive and MrgX1 antag -8.7*.
